Measured values reported in ChEMBL document CHEMBL4251754, “Identification of a Potent Tryptophan-Based TRPM8 Antagonist With in Vivo Analgesic Activity” (J Med Chem, 2018).
The source made the active and inactive calls. No cut-off for these calls is given here.

Legend:
[1] = molecular target: T1, Transient receptor potential cation channel subfamily M member 8 (Rattus norvegicus, UniProt Q8R455); assay: (§1) Antagonist activity at rat TRPM8 expressed in HEK293 cells assessed as reduction in menthol-induced channel currents by whole cell patch clamp method; assay type: cell-based
Method in brief: (§2)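 HEK293 cells grown in DMEM/10% FBS, plated on poly-L-lysine coverslips, transiently transfected 24 h later with rat TRPM8 cDNA (3.6 μg) plus EGFP marker (total cDNA 4 μg). Whole-cell recordings 24 h post-transfection on EGFP-positive cells, 3–5 MΩ pipettes. Extracellular solution (mM): 138 NaCl, 5.4 KCl, 2 CaCl2, 1 MgCl2, 10 glucose, 10 HEPES, pH 7.4. Currents evoked by 500 μM menthol, monitored at +80 and −80 mV.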

[2] = molecular target: T1, Transient receptor potential cation channel subfamily M member 8; assay: Antagonist activity at rat TRPM8 expressed in HEK293 cells assessed as reduction in menthol-induced calcium flux incubated for 60 mins by Fluo-4 NW-dye based fluorimetric assay; assay type: cell-based
Method in brief: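 HEK293 cells stably expressing rat TRPM8, seeded 2 days ahead, loaded with Fluo-4 NW containing 2.5 mM probenecid; compounds in DMSO, 60 min at 37 °C in darkness. Four baseline cycles, 100 μM menthol stimulation, 15 further cycles read (ex 485/em 535 nm). Normalized to menthol + 10 μM AMTB coexposure; DMSO controls.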

[3] = molecular target: Transient receptor potential cation channel subfamily M member 8 (Rattus norvegicus) (UniProt Q8R455); assay: as §1; assay type: cell-based; method in brief: as §2
[4] = molecular target: Transient receptor potential cation channel subfamily M member 8 (Rattus norvegicus) (UniProt Q8R455); assay: Reversible antagonist activity at rat TRPM8 expressed in HEK293 cells at 500 nM assessed as reduction in menthol-induced channel currents measured after drug wash out by whole cell patch clamp method; assay type: cell-based
Method in brief: (§3)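 HEK293 cells transiently transfected with rat TRPM8 cDNA plus EGFP marker, recorded 24 h later by whole-cell patch clamp on EGFP-positive cells (3–5 MΩ pipettes). Extracellular (mM): 138 NaCl, 5.4 KCl, 2 CaCl2, 1 MgCl2, 10 glucose, 10 HEPES, pH 7.4. Currents evoked by 500 μM menthol, read at +80 and −80 mV; compound added during menthol exposure.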

[5] = molecular target: Transient receptor potential cation channel subfamily V member 1 (Mus musculus) (UniProt Q704Y3); assay: Antagonist activity at mouse TRPV1 expressed in human SH-SY5Y cells assessed as inhibition of capsaicin induced calcium influx at 0.001 to 100 uM incubated for 60 mins by Fluo-4 NW-dye based fluorimetric assay; assay type: cell-based
Method in brief: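 SH-SY5Y cells stably expressing mouse TRPV1, seeded 2 days before, loaded with Fluo-4 NW plus 2.5 mM probenecid; compounds in DMSO added, 60 min at 37 °C in darkness. Four baseline cycles, then 10 μM capsaicin, recorded 15 more cycles (ex 485/em 535 nm). Signal normalized to capsaicin + 10 μM ruthenium red coexposure.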

[6] = molecular target: Transient receptor potential cation channel subfamily M member 8 (Rattus norvegicus) (UniProt Q8R455); assay: Antagonist activity at rat TRPM8 expressed in HEK293 cells at 500 nM assessed as reduction in menthol-induced channel currents by whole cell patch clamp method; assay type: cell-based; method in brief: as §3
[7] = molecular target: Transient receptor potential cation channel subfamily M member 8 (Homo sapiens, UniProt Q7Z2W7); assay: Antagonist activity at TRPM8 (unknown origin) assessed as reduction in menthol-induced calcium influx
Method in brief: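 HEK293 cells stably expressing rat TRPM8, seeded 2 days ahead, loaded with Fluo-4 NW plus 2.5 mM probenecid. Compounds in DMSO preincubated 60 min at 37 °C in the dark. Four baseline cycles, then stimulation with 100 μM menthol and 15 further read cycles (ex 485, em 535 nm). Signal normalized to menthol + 10 μM AMTB coexposure. DMSO vehicle controls.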

Mus musculus [8] = assay: Antinociceptive activity in C57Bl/6J mouse assessed as inhibition of icilin induced wet-dog shakes at 25 mg/kg, sc pretreated 1 hr before icillin addition and measured after 30 mins by wet-dog shakes assay; assay type: functional, organism-based
Method in brief: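 Male C57 mice, 5 weeks, ~30 g, acclimatized 30 min on two consecutive days. Gabapentin in saline, 25 mg/kg s.c. 60 min before icilin (10 mg/kg i.p. in 20% DMSO/1% Tween 80). Wet-dog shakes counted over 30 min; mean ± SEM, n = 6; two-way ANOVA with Bonferroni.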

[9] = Apparent permeability of the compound in 0.01 M phosphate buffer at pH 7.4 at 0.5 mM after 24 hrs by PAMPA; assay type: ADME
Method in brief: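 Donor at 0.5 mM, diluted from 10 mM DMSO stock into 0.01 M phosphate buffer pH 7.4. Filter coated with 1% phosphatidylcholine in dodecane; acceptor is 5% DMSO in phosphate buffer. Incubated 24 h at room temperature with gentle shaking. Acceptor analysed by HPLC-UV at 220 nm against no-membrane references. Papp from Faller-modified Sugano equation; triplicate, with propranolol and furosemide as references.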

[10] = Chemical stability of compound in phosphate buffer at pH 7.4 after 15 to 60 mins by HPLC analysis; assay type: physicochemical
Method in brief: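 DMSO stock (10 mg/mL) diluted 1:100 in phosphate buffer and stirred at 37 °C. At 15, 30 and 60 min, extracted with dichloromethane (1:1), dried under nitrogen, reconstituted in methanol and filtered. Analysed by C18 HPLC with a 0.1% TFA water/acetonitrile gradient (5–90% B over 7 min), 0.5 mL/min, 220 nm detection. Triplicate.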

[11] = Drug metabolism in mouse serum assessed as (S)-2-(Dibenzylamino)-3-(1H-indol-3-yl)propanoic Acid formation after 15 to 60 mins by HPLC analysis; assay type: ADME, cell-free
Method in brief: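 DMSO stock diluted 1:1000 in mouse serum (from retro-orbital blood) and stirred at 37 °C. Samples taken at 15, 30 and 60 min, extracted with dichloromethane, then analysed by C18 HPLC (0.1% TFA water/acetonitrile gradient, 220 nm) for parent and acid metabolite. Blank serum checked for interfering peaks; acetylsalicylic acid used to verify hydrolytic activity. Triplicate.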

[12] = molecular target: Transient receptor potential cation channel subfamily M member 8 (Rattus norvegicus) (UniProt Q8R455); assay: Antagonist activity at rat TRPM8 expressed in HEK293 cells at 100 nM assessed as reduction in menthol-induced channel currents by whole cell patch clamp method; assay type: cell-based
[13] = molecular target: Transient receptor potential cation channel subfamily M member 8 (Rattus norvegicus) (UniProt Q8R455); assay: Reversible antagonist activity at rat TRPM8 expressed in HEK293 cells at 100 nM assessed as reduction in menthol-induced channel currents measured after drug wash out by whole cell patch clamp method; assay type: cell-based
Mus musculus [14] = assay: Antinociceptive activity in sc dosed C57Bl/6J mouse assessed as inhibition of icilin induced wet-dog shakes pretreated 30 mins before icillin addition and measured after 30 mins by wet-dog shakes assay; assay type: functional, organism-based
Method in brief: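 Male C57 mice, 5 weeks, ~30 g, acclimatized 30 min on two consecutive days. Compound (1, 10, 30 mg/kg; DMSO stock diluted in saline) or vehicle given s.c. 30 min before icilin 10 mg/kg i.p. (in 20% DMSO/1% Tween 80 in water). Gabapentin 25 mg/kg s.c. given 60 min before icilin. Wet-dog shakes counted over 30 min. Mean ± SEM, n = 6; two-way ANOVA with Bonferroni test.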

Mus musculus [15] = assay: Antinociceptive activity in C57Bl/6J mouse assessed as inhibition of icilin induced wet-dog shakes at 30 mg/kg, sc pretreated 30 mins before icillin addition and measured after 30 mins by wet-dog shakes assay; assay type: functional
Method in brief: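 Male C57 mice, 5 weeks, ~30 g, acclimatized 30 min on two consecutive days. Compound (DMSO stock diluted in saline) given s.c. at 1, 10 or 30 mg/kg 30 min before icilin 10 mg/kg i.p. (20% DMSO/1% Tween 80). Wet-dog shakes counted over 30 min; mean ± SEM, n = 6; two-way ANOVA, Bonferroni.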

Mus musculus [16] = assay: Antinociceptive activity in sc dosed C57/BL6 mouse assessed as inhibition of oxaliplatin induced cold allodynia administered as single dose injected into plantar surface of right hind paw on day 7 post oxaliplatin treatment and measured after 15 to 30 mins by acetone drop method; assay type: functional, organism-based
Method in brief: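 Male C57 mice, 5 weeks, ~30 g. Oxaliplatin 6 mg/kg given on days 1, 3 and 5, with saline and 5% mannitol i.p.; tested on day 7. Antagonist stock in DMSO, diluted in saline, 0.1–1 μg injected in 25 μL into the plantar surface of the right hind paw. Acetone drop test after ~30 min habituation; paw sampled twice (~5 min apart) and averaged.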

Chain of Transient receptor potential cation channel subfamily M member 8 (Rattus norvegicus) (Q8R455 whole entry, looked up): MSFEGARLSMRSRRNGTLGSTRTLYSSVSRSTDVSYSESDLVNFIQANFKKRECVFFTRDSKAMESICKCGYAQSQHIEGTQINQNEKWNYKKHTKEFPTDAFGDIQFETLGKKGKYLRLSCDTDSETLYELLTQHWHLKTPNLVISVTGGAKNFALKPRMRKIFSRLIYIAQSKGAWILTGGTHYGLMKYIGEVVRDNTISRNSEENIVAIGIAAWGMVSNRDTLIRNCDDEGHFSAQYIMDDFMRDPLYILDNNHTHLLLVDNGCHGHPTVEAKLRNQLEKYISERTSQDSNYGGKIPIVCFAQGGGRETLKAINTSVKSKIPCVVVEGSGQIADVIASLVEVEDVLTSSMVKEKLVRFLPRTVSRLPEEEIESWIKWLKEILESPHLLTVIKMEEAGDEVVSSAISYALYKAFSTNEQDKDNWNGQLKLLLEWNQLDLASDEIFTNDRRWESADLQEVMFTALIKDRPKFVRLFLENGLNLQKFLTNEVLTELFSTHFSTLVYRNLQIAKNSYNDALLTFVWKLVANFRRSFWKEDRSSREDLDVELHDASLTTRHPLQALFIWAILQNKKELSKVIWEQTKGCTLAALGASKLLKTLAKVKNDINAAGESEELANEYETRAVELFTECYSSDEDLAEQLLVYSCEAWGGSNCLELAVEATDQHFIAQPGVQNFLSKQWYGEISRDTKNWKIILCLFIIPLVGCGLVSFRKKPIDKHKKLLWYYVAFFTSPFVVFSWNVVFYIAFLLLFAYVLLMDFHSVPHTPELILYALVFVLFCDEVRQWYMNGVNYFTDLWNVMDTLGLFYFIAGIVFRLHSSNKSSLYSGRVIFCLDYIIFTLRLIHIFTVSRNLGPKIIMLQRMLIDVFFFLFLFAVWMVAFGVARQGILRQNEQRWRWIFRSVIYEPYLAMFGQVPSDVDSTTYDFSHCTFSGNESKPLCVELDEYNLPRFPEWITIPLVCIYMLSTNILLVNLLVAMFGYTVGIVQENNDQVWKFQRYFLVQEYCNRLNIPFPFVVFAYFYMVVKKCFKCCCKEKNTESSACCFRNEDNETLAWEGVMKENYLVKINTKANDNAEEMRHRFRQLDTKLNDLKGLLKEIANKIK
T1 sequence (Q8R455 whole entry): as the sequence (Q8R455 whole entry, looked up) above
Chain of Transient receptor potential cation channel subfamily V member 1 (Mus musculus) (Q704Y3 whole entry): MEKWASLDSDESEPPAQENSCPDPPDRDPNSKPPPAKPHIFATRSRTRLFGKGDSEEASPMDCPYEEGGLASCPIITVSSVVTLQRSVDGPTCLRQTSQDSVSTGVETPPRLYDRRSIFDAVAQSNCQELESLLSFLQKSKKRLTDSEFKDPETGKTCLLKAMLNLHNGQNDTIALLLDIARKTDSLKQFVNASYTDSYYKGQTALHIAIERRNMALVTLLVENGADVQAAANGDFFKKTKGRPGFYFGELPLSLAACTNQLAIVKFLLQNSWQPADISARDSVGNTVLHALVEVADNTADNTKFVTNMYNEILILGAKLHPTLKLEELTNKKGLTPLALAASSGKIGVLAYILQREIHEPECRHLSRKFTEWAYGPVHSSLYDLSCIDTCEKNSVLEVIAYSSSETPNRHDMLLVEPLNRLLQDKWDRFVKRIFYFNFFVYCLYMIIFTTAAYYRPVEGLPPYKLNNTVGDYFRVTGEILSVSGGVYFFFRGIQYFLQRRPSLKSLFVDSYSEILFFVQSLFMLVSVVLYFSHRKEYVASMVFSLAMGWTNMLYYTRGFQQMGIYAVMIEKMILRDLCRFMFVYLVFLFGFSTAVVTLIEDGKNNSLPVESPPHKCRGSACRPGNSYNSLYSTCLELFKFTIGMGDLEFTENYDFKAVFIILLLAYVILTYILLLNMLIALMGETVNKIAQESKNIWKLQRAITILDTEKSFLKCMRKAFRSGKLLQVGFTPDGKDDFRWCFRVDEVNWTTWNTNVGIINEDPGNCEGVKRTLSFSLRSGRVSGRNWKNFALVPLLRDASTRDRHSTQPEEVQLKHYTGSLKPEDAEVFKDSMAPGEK
Chain of Transient receptor potential cation channel subfamily M member 8 (Homo sapiens, UniProt Q7Z2W7) (Q7Z2W7 whole entry): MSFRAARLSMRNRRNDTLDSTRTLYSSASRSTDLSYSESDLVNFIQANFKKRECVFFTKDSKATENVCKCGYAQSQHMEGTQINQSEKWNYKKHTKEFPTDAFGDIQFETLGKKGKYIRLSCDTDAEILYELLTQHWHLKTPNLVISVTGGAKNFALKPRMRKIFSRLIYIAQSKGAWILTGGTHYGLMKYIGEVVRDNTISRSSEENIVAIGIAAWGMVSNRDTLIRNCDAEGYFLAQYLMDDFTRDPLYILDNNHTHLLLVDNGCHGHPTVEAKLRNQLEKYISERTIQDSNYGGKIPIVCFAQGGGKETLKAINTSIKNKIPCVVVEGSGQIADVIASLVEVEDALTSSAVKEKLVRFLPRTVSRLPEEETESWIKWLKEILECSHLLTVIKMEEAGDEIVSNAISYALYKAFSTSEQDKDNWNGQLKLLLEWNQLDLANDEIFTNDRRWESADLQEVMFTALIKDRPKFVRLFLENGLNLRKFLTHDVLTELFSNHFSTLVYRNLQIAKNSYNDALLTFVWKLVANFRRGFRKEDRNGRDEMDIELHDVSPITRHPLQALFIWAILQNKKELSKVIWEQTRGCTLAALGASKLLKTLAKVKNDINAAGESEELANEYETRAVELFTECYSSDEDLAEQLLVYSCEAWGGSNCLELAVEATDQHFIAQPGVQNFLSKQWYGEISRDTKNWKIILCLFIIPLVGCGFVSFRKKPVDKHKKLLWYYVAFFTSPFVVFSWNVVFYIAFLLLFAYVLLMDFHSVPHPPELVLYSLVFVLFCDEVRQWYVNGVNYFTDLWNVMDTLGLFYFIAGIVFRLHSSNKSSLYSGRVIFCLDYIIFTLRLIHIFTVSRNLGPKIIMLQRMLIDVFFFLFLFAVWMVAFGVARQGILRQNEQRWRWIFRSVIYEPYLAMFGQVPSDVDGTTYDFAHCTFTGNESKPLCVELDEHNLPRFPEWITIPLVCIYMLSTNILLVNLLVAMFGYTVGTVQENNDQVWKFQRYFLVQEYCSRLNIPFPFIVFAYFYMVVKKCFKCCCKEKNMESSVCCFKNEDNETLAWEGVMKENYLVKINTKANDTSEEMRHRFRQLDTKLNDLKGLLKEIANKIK

COC(=O)[C@@H](Cc1c[nH]c2ccccc12)N(Cc1ccccc1)Cc1ccccc1
IC50 [1]: 865 nM

c1cc2c3c(cccc3c1)CN(CCc1c[nH]c3ccccc13)C2
IC50 [2]: 11.8 µM

Cc1cccc(COc2ccccc2C(=O)N(CCCN)Cc2cccs2)c1
IC50 [2]: 6.5 µM

Cn1cc(CCN(Cc2ccccc2)Cc2ccccc2)c2ccccc21
IC50 [2]: 3.3 µM

c1ccc(CN(CCc2c[nH]c3ccccc23)CC2CCCCC2)cc1
IC50 [1]: 3.5 nM | inhibition [3]: Dose-dependent effect | inhibition [4]: Active | inhibition [5]: inactive | inhibition [6]: Active | IC50 [2]: 0.6 µM

CC(C)(C)c1ccc(NC(=O)N2CCN(c3ncccc3Cl)CC2)cc1
IC50 [7]: 475 nM

O=C(O)c1ccc(CN2CCc3c([nH]c4ccccc34)C2c2ccccc2)cc1 (racemic)
IC50 [2]: > 100 µM

c1ccc(CN(CCc2c[nH]c3ccccc23)Cc2ccccc2)cc1
IC50 [2]: 3.2 µM

O=[N+]([O-])c1ccc(Sc2[nH]c3ccccc3c2CCN(Cc2ccccc2)Cc2ccccc2)c([N+](=O)[O-])c1
IC50 [2]: 2.2 µM

O=C(CN1CCc2c([nH]c3ccccc23)C1c1ccccc1)c1ccccc1 (racemic)
IC50 [2]: 1.6 µM

NCC1(CC(=O)O)CCCCC1
inhibition (Mus musculus [8]): Active

O=C(O)[C@H](Cc1c[nH]c2ccccc12)N(Cc1ccccc1)Cc1ccccc1
Papp at 24 h, 500 µM [9]: 3.17 ×10⁻⁶ cm/s | IC50 [2]: 8.2 µM

COC(=O)[C@H](Cc1c[nH]c2ccccc12)N(Cc1ccccc1)Cc1ccccc1
IC50 [1]: 0.2 nM | inhibition [3]: Dose-dependent effect | Papp at 24 h, 500 µM [9]: 0.97 ×10⁻⁶ cm/s | Stability [10]: Stable | Drug metabolism [11]: Metabolite_Detected | inhibition [12]: Active | inhibition [13]: Active | inhibition (Mus musculus [14]): Dose-dependent effect | inhibition in vivo at 30 mg/kg (Mus musculus [15]): 63% | inhibition [5]: inactive | inhibition (Mus musculus [16]): Dose-dependent effect | IC50 [2]: 0.04 µM

O=[N+]([O-])c1ccc(CN2CCc3c([nH]c4ccccc34)C2c2ccccc2)cc1 (racemic)
IC50 [2]: 3.3 µM

c1ccc(COc2ccc3[nH]cc(CCN(Cc4ccccc4)Cc4ccccc4)c3c2)cc1
IC50 [2]: 1.9 µM

O=[N+]([O-])c1ccc(CN(CCc2c[nH]c3ccccc23)Cc2ccccc2)cc1
IC50 [2]: 3 µM
